An excerpt weighted towards active compounds, which were near 1.8% of everything screened.
APOBEC3A inh – human APOBEC3A DNA deaminase inhibition; P31941; inhibition, % at 20 µM; recombinant A3A, FAM/TAMRA ssDNA deamination fluorescence; 330,000 tested, 0.41% active; AID 493011;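 active means at least 40% inhibition at 20 µM here, with at most 30% in a related deaminase screen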;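 further: plate controls were A3A with DMSO for no effect and wells lacking A3A enzyme for full effect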
p-CIP stab down – compounds decreasing mouse p/CIP protein stability; Q05BA5; F442A p/CIP-EGFP cells, EGFP fluorescence, 16 h; decrease of EGFP signal, % at 10 µM; 290,000 tested, 0.01% active; AID 1984;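 active means EGFP signal decrease of at least 30% at 10 µM or well 3 SD below plate mean, unless failing retest; inactive means the rest, including hits failing retest or dose response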
TbMetRS inhib – Trypanosoma brucei MetRS inhibition; inhibition, % at 11.9 µM; purified T. brucei MetRS, ATP depletion, Kinase-Glo luminescence; AID 624268; 360,000 tested, 0.4% active;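 active means inhibition above a per-plate cutoff of the control wells' mean inhibition plus 3 SD, cut at about 5.5% in these data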;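 further: 0% = DMSO wells median and 100% = median of wells with control inhibitor compound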
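Dosing: 11.9 µM single point; system: parasite MetRS enzyme; technique: luminescence of leftover ATP; times: 15 min enzyme-compound preincubation, 2 h reaction, 10 min detection, 25 °C; replicates: each compound tested once; read-out basis: percent inhibition relative to median high and low control wells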
APOBEC3G inh – blocks human APOBEC3G single-stranded DNA deamination; Q9HC16; recombinant A3G, ssDNA deamination FAM/TAMRA fluorescence; inhibition, % at 20 µM; 330,000 tested, 0.28% active; AID 493012;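 active means inhibition of at least 40% at 20 µM, with no more than 30% in the related APOBEC3A deaminase screen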;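 further: plate controls were DMSO wells with A3G for no effect and wells lacking A3G enzyme for full effect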
PHOSPHO1 inh – blocks human PHOSPHO1 phosphatase activity. Q8TCT1. recombinant PHOSPHO1, absorbance phosphatase assay. inhibition, % at 13.3 µM. 290,000 tested, 1.1% active; in the data active means inhibition above about 60%
APOBEC3A confirm – confirmation of human APOBEC3A DNA deaminase inhibitors. shares compounds with APOBEC3A inh. recombinant A3A, ssDNA deaminase UDG fluorescence assay. inhibition, % at 20 µM. 1,400 tested, 63% active. AID 493151;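 active means inhibition reaching a set limit, 80% of the first screen's cutoff, at 20 µM in any replicate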;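 further: plate controls were DMSO wells with A3A for no effect and wells lacking A3A enzyme for full effect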
UDG A3A counter – counter-screen for APOBEC3A inhibitors: UDG; shares compounds with APOBEC3A inh; 1,000 tested, under 10 active; AID 504714; inhibition, % at 20 µM; UDG counterscreen, FAM/TAMRA uracil oligo fluorescence; call rule not given here
An asterisk follows results filed as active; / = no result shown.

SMILES	APOBEC3A inh	p-CIP stab down	TbMetRS inhib	APOBEC3G inh	PHOSPHO1 inh	APOBEC3A confirm	UDG A3A counter
CC(NC(=O)CSc1nnc(CC(=O)Nc2ccc(Cl)c(Cl)c2)n1C)c1ccccc1 (stereo not given)	46.9*	-2.9	2.5	14.7	95.4*	47.9*	/
CN1/C(=C\C=[N+](C)c2ccccc2)C(C)(C)c2ccccc21	56.2*	-9.6	0.1	13.0	-50.5	77.5*	-33.3
CCn1c(SCC(=O)N2CCCC2)nnc1-c1ccc(N)cc1	43.6*	-20.3	-0.8	24.6	1.5	64.7*	2.7
Cc1c(Cl)cccc1NS(=O)(=O)c1ccc2c(c1)C1C=CCC1C(c1ccc(C(=O)O)cc1)N2 (stereo not given)	28.2	-7.1	3.1	18.7	-11.8	/	/
CC(C)=CCCC1=CCC2C(=O)NNC(=O)C2C1 (stereo not given)	58.5*	-6.0	-0.5	-7.0	-7.3	-0.7	2.0
CCc1ccc(NC(=O)CSc2nnc(C)c(=O)n2N)cc1	-3.3	5.1	-0.1	-3.0	32.8	/	/
CN1CCN(C(=O)C2CCCN(S(=O)(=O)c3ccc(Br)cc3)C2)CC1 (stereo not given)	1.2	-7.2	-0.2	0.6	27.4	/	/
COC(=O)C1=C(C)N(Cc2ccccc2)C(=NCCc2cccnc2)N[C@H]1c1ccccc1	79.6*	-4.5	-0.3	27.4	-18.6	73.9*	-3.2
O=c1cc(CN2CCCCC2)c2ccccc2o1	/	/	-0.2	/	/	/	/
CC1(C)CC(=O)C(C(=O)C2CCN(S(=O)(=O)c3ccccc3)CC2)C(=O)C1	47.0*	1.7	-1.0	-7.4	28.3	-5.4	0.8
CCOc1cccc(-c2nnc(SCC(=O)Nc3cc(OC)cc(OC)c3)n2N)c1	-2.5	-7.0	-0.2	-3.9	2.6	/	/
CN1CC[n+]2c(CN3C(=O)c4ccccc4C3=O)csc21	50.7*	-13.3	-1.9	27.5	20.0	78.6*	4.7
Cc1ccc(NC(=O)CN(c2ccccc2F)S(C)(=O)=O)cc1	51.7*	-4.4	-0.1	3.2	-14.6	-2.3	/
O=C(CSc1nnnn1-c1ccccc1)Nc1ccc(N2CCOCC2)c(Cl)c1	63.6*	-9.3	-1.1	14.6	-21.8	54.9*	-2.0
CN(C)c1ccc(N=Nc2ccc(C(=O)O)cc2)cc1	64.3*	6.2	-0.2	24.7	35.1	53.7*	1.2
O=C1CN(C(=O)CSc2nncs2)c2ccccc2N1	44.2*	18.1	-0.4	-3.1	32.0	-5.2	-2.9
C[n+]1c(/C=C/c2ccc(O)cc2)ccc2ccccc21	57.3*	-1.3	-1.3	27.6	22.2	75.3*	5.3
CCOC(=O)C1CCCN(C(=O)Cn2ncc3c([nH]c4ccccc43)c2=O)C1 (stereo not given)	-1.4	8.6	0.1	-6.0	42.6	/	/
CCOC(=O)N1CCN(C(=O)CSc2nnc3[nH]c(=O)c(C)c(C)n23)CC1	2.3	/	-0.1	-7.3	/	/	/
CCN(CC)C(=O)C1=C(C)N(Cc2ccc(F)cc2)C(=O)C(CC(=O)NCc2ccco2)C1 (stereo not given)	/	/	-1.7	/	/	/	/
CCOC(=O)c1ccc(-c2ccc3c(=O)c4ccccc4n(C)c3c2)cc1F	-1.3	-7.3	0.1	-4.3	-7.3	/	/
O=C(CSc1nnc(NC(=O)c2ccc3c(c2)OCO3)s1)NCc1ccco1	88.0*	-0.9	-1.1	-3.1	48.4	-2.2	1.8
CCN1CCN(c2ccc(NC(=O)c3ccc(Cl)c(N4CCCC4=O)c3)cc2)CC1	65.6*	-17.0	-0.1	8.2	-1.8	25.5	/
CCNC(=O)Cn1cc(C(F)(F)F)cc(Cl)c1=O	-2.6	-10.5	0.0	-5.2	19.7	/	/
CCOc1cccc2sc(N3CCN(C(=O)c4ccc5ncsc5c4)CC3)nc12	0.9	/	-0.2	-8.0	/	/	/
SMILES	APOBEC3A inh	p-CIP stab down	TbMetRS inhib	APOBEC3G inh	PHOSPHO1 inh	APOBEC3A confirm	UDG A3A counter
CC(C)Cc1cc(CN2CCC(CO)(Cc3cccc(C(F)(F)F)c3)CC2)[nH]n1	-4.1	0.6	-0.3	0.2	-13.2	/	/
Cc1cc(OCCCC(=O)NCCc2nnc3ccccn23)ccc1Cl	-4.0	/	-0.2	-5.8	/	/	/
COc1cc(S(=O)(=O)N(Cc2ccccc2)CC2CCCO2)ccc1-n1cnnn1 (stereo not given)	-3.4	-8.9	-0.2	-11.1	47.1	/	/
O=c1c2[nH]c3ccc(F)cc3c2ncn1CCCN1CCOCC1	-1.6	-0.2	-0.8	-0.3	9.6	/	/
O=C(NCc1n[nH]c(=S)n1Cc1ccccc1)c1ccccc1	-4.7	7.2	-0.7	21.3	22.6	/	/
CCN1CCCC(OC(=O)c2cc(-c3ccc(C)cc3)nc3ccccc23)C1 (stereo not given)	-0.5	-3.5	-0.9	-2.0	24.1	/	/
Nc1ccccc1SC(CC(=O)c1ccccc1)c1ccccc1 (stereo not given)	/	/	-0.2	/	/	/	/
NC(=O)c1cc(S(=O)(=O)N2CC=C(c3ccccc3)CC2)cs1	-2.3	-2.2	-0.9	-2.3	15.4	/	/
CCCS(=O)(=O)c1c(S(=O)(=O)CCC)c2ccc(C(N)=O)cn2c1C(=O)OC	-0.7	-26.3	-0.2	-4.4	9.5	/	/
CCCCC(=O)NNC(=S)NC(=O)CCC	-4.1	29.9	-0.1	2.2	-4.4	/	/
COc1ccc(Cl)cc1NC(=O)c1cccc(-n2cnnn2)c1	48.0*	/	-0.2	-13.5	/	8.0	2.7
CCN(CC(=O)Nc1ccc(NC(C)=O)cc1)C(=O)/C=C/c1cn(-c2ccccc2)nc1-c1cccs1	44.9*	/	-0.2	3.7	/	16.2	/
Cc1ccc(Cl)c(OCC(=O)Nc2cccnc2)c1	44.0*	-11.9	-0.4	3.7	12.5	-2.5	/
CC(=O)c1ccc(S(=O)(=O)N2Cc3ccccc3CC2C(=O)O)cc1 (stereo not given)	56.4*	-15.1	-0.4	19.1	16.0	56.0*	1.9
Cc1ccc(NS(=O)(=O)c2ccc(C)c(C(=O)N3CCOCC3)c2)cc1	-0.7	-22.7	-0.5	12.0	17.8	/	/
Cc1ccc(Nc2nc3ccccc3n3nnnc23)cc1	46.3*	-7.1	1.1	3.0	44.8	1.2	/
CN1CCN(CCCNC(=O)C2CCN(c3nnc(-n4cccc4)s3)CC2)CC1	-3.3	-6.6	0.6	-8.6	28.7	/	/
C[n+]1c(/C=C/c2ccc3c(c2)OCO3)ccc2ccccc21	86.0*	4.0	-0.7	20.2	15.9	86.6*	-2.4
CCN1CCN(c2ccc(NC(=O)c3ccc(Cl)c(S(=O)(=O)N4CCCC4)c3)cc2)CC1	40.0*	/	-0.4	1.5	/	15.2	/
C[C@@H]1CN([C@H](C)CO)C(=O)CCCn2nncc2CO[C@@H]1CN(C)S(=O)(=O)c1ccc(-n2cccn2)cc1	/	/	1.3	/	/	/	/
